Experimental data gathered from unrelated publications.
Compare with care: the assays were run in different laboratories.
Target: Phosphatidylinositol 5-phosphate 4-kinase type-2 gamma (PIP4K2C, Homo sapiens, UniProt Q8TBX8)
One construct used (Q8TBX8 1-421): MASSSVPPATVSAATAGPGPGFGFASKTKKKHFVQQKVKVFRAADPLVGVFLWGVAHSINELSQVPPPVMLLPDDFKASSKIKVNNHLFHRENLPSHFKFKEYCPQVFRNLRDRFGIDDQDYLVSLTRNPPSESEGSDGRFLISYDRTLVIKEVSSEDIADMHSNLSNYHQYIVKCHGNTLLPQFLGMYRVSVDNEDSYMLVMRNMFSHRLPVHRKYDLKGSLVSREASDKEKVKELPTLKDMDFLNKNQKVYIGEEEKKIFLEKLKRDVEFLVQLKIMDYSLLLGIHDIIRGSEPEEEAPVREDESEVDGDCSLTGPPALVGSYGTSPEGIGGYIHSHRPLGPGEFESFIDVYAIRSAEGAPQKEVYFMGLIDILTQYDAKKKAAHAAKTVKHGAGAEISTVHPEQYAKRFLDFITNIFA

For CC(C)CC(=O)N1CCc2nc(-c3ccc(Br)cc3)nc(N(C)Cc3ccccc3)c2C1, the remaining binding was 96% (cell-free assay; competition with immobilised ligand; 0.1 µM).
COc1ccnn2ncc(-c3ccnc(N(C)C)n3)c12 has a remaining binding of 80% (binding; 1 µM).
C=CC(=O)N1CCC(C(=O)NCC(=O)N2CCN(c3nc(-c4cnc(N)nc4C(F)F)nc(N4CCOCC4)n3)CC2)CC1 gave a remaining binding of 95% (binding; competition with immobilised ligand; 1 µM).
For C[C@@H](c1ccc(-n2cnc3c(N)ncnc32)cc1)N1CCc2nn(C)c(Cc3ccccc3)c2C1=O, the remaining binding was 96% (binding; competition with immobilised ligand; 0.1 µM).
The remaining binding of CCN1CCN(Cc2ccc(C(=O)Nc3ccc(C)c(Oc4ccc5c(c4)CC(=O)N5)c3)cc2C(F)(F)F)CC1 is reported as 100% (binding; competition with immobilised ligand; 1 µM).
O=C(c1ccc(Nc2ncc(Cl)c(-c3ccc(Cl)s3)n2)cc1)N1CCC(N2CCCC2)CC1 has a remaining binding of 5.9% (binding; competition with immobilised ligand; 1 µM).
Cc1cc(-n2nc(Cc3cc(F)cc(C(F)(F)F)c3)nc2C)ccc1C(N)=O has a remaining binding of 100% (cell-free assay; competition with immobilised ligand; 1 µM).
F[C@@H]1CCN(c2nccc(-c3cnn4ncccc34)n2)C1 has a remaining binding of 100% (binding; 1 µM).
COc1cnc(Nc2cccc(S(N)(=O)=O)c2)nc1N1CCN(c2ccccc2)C(=O)C1 has a remaining binding of 0.95% (binding; competition with immobilised ligand; 1 µM).
With Cc1cc(C)c(-n2ccn3nc(-c4cccnc4)cc23)cc1NC(=O)c1cc(C#N)cc(S(F)(F)(F)(F)F)c1 the remaining binding was 89.9% (cell-free assay; competition with immobilised ligand; 0.1 µM).
For CC1CCCN1c1nccc(-c2cnn3ncccc23)n1 (stereo not shown), the remaining binding was 100% (binding; 1 µM).
For O=C(c1ccc(Nc2nccc(-c3cc4ccccc4s3)n2)cc1)N1CCC(N2CCCC2)CC1, the remaining binding was 1.4% (binding; competition with immobilised ligand; 1 µM).
For NS(=O)(=O)c1cc(NC(=O)Cc2ccccc2)ccc1Oc1cccc(Cl)c1, the remaining binding was 100% (cell-free assay; competition with immobilised ligand; 1 µM).
C[C@@H]1CCN(c2nccc(-c3cnn4ncccc34)n2)C1 has a remaining binding of 40% (binding; 1 µM).
CCS(=O)(=O)c1cc2cc(C[C@@](O)(CC(C)(C)c3ccc(F)cc3C(N)=O)C(F)(F)F)[nH]c2cn1 has a remaining binding of 100% (cell-free assay; competition with immobilised ligand; 1 µM).
CN(c1nccc(-c2cnn3ncccc23)n1)C1CC1 gave a remaining binding of 100% (binding; 1 µM).
Cc1c(NC(=O)c2cc(C(N)=O)nc3cc(F)ccc23)c(C(F)(F)F)nn1Cc1ccc(C(C)(C)C)cc1 has a remaining binding of 76% (cell-free assay; competition with immobilised ligand; 1 µM).
With c1cncc(-c2cccc(Nc3nccc(NC4CCCCC4)n3)c2)c1 the remaining binding was 21% (binding; competition with immobilised ligand; 10 µM).
O=C(Nc1c[nH]nc1C(=O)NC1CCNCC1)c1cc(F)cc(F)c1 has a remaining binding of 76% (binding; competition with immobilised ligand; 1 µM).
With O=C(NCCCN1CCOCC1)c1ccc(Nc2nccc(-c3cc4ccccc4s3)n2)cc1 the remaining binding was 1.9% (binding; competition with immobilised ligand; 1 µM).
N[C@H]1CCN(c2nccc(-c3cnn4ncccc34)n2)C1 gave a remaining binding of 81% (binding; 1 µM).
CNCc1ccccc1-c1csc([C@H](C)Nc2nc(C)nc3cc(OC)c(OC)cc23)c1 gave a remaining binding of 100% (cell-free assay; competition with immobilised ligand; 1 µM).
